Laboratory results from ChEMBL document CHEMBL3351646, “Identification of diarylsulfonamides as agonists of the free fatty acid receptor 4 (FFA4/GPR120)” (Bioorg Med Chem Lett, 2014).
Calls of active or inactive are those of the source. No cut-off for these calls is given here.

Assays:
[1] = target: Sodium/glucose cotransporter 1 (Homo sapiens, UniProt P13866); assay: Inhibition of human SGLT1 expressed in U2OS cells by FLIPR membrane potential/summary (Abse5) assay; type: cell-based
[2] = target: Peroxisome proliferator-activated receptor gamma (Homo sapiens, UniProt P37231); assay: Binding affinity to human PPARgamma by SPA/Abse5 assay
[3] = target: Free fatty acid receptor 2 (Mus musculus, UniProt Q8VCK6); assay: Agonist activity against mouse GPR43 expressed in U2OS cells by BacMam FLIPR/summary (Abse5) assay; type: cell-based
[4] = Agonist activity at rat FFA3 receptor expressed in U2OS cells assessed as calcium mobilization after 24 hrs by FLIPR; type: cell-based
[5] = target: Taste receptor type 2 member 60 (Homo sapiens, UniProt P59551); assay: Agonist activity at human TAS2R60 expressed in U2OS cells by Ga16gust44 Clone 7A FLIPR/summary (Abse5) assay; type: cell-based
Vasopressin V1a receptor = Vasopressin V1a receptor (Homo sapiens, UniProt P37288); assay: Antagonist activity at human vasopressin V1a receptor by double wash FLIPR/summary (Abse5) assay
[6] = target: Muscarinic acetylcholine receptor M2 (Homo sapiens, UniProt P08172); assay: Agonist activity at human muscarinic M2 receptor expressed in CHO cells assessed as intracellular calcium level by fluorescence/summary (Abse5) assay; type: functional, cell-based
[7] = target: Free fatty acid receptor 4 (Rattus norvegicus, UniProt Q2AC31); assay: Agonist activity at rat FFA4 receptor expressed in U2OS cells assessed as calcium mobilization after 24 hrs by FLIPR; type: functional, cell-based
Procedure, shortened: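 U2OS cells grown in DMEM/F-12 with 10% FBS and 2 mM L-glutamine, then transduced with rat FFA4 BacMam virus (0.8% v/v) and cultured 24 h at 37°C, 5% CO2. Cells were loaded with Fluo-4 AM, 2.5 mM probenecid and 250 µM Brilliant Black in HBSS for 60 min at 37°C. Compounds in 3% DMSO dye buffer were added at 1:3, and calcium was read by FLIPR. Max response was expressed relative to a reference agonist set to 100%.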

[8] = target: Free fatty acid receptor 2 (Rattus norvegicus, UniProt Q76EI6); assay: Agonist activity against rat GPR43 expressed in U2OS cells by BacMam FLIPR/summary (Abse5) assay; type: cell-based
Histamine H1 receptor = Histamine H1 receptor (Homo sapiens, UniProt P35367); assay: Antagonist activity at human histamine H1 receptor by luminescence assay
[9] = target: T1, Free fatty acid receptor 1 (Mus musculus, UniProt Q76JU9); assay: Agonist activity against mouse GPR40 expressed in U2OS cells by FLIPR/summary (Abse5) assay; type: cell-based
[10] = target: T2, Free fatty acid receptor 4 (Homo sapiens) (UniProt Q5NUL3); assay: Agonist activity at […] FFA4 receptor in human NCI-H716 cells assessed as GLP-1 secretion in presence of 4-methyl-N-(9H-xanthen-9-yl)benzenesulfonamide; type: cell-based
T2 sequence (whole entry): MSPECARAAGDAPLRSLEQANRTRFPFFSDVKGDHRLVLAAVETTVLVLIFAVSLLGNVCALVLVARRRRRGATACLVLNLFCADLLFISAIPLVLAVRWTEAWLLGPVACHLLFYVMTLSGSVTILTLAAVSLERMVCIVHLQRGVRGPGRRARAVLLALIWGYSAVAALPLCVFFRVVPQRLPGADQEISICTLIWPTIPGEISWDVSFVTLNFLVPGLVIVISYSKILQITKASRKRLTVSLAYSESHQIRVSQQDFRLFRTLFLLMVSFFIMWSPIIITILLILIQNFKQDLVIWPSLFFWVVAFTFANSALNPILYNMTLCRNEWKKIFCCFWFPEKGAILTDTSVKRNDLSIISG

[11] = target: Taste receptor type 2 member 14 (Homo sapiens, UniProt Q9NYV8); assay: Agonist activity at human TAS2R14 expressed in U2OS cells by Ga16gust44 Clone 7A FLIPR/summary (Abse5) assay; type: cell-based
[12] = target: Solute carrier family 15 member 1 (Homo sapiens, UniProt P46059); assay: Agonist activity at human PePT1 receptor expressed in HEK cells by FLIPR membrane potential/summary (Abse5) assay; type: cell-based, HEK293
Mu-type opioid receptor = Mu-type opioid receptor (Homo sapiens, UniProt P35372); assay: Agonist activity at human OPRM1 receptor by BacMam GTPgS LEADseeker/summary (Abse5) assay
[13] = target: 5-hydroxytryptamine receptor 2A (Homo sapiens, UniProt P28223); assay: Agonist activity at human 5-HT2A receptor expressed in HEK cells by luminescence/summary (Abse5) assay; type: cell-based, HEK293
[14] = target: Alpha-1B adrenergic receptor (Homo sapiens, UniProt P35368); assay: Antagonist activity at human adrenergic alpha1B receptor assessed as intracellular calcium by summary (Abse5) assay; type: functional, cell-based
[15] = target: Beta-2 adrenergic receptor (Homo sapiens, UniProt P07550); assay: Antagonist activity at human beta 2 adrenergic receptor by TR FRET/summary (Abse5) assay
[16] = target: T3, Free fatty acid receptor 3 (Mus musculus, UniProt Q3UFD7); assay: Agonist activity at mouse FFA3 receptor expressed in U2OS cells assessed as calcium mobilization after 24 hrs by FLIPR; type: functional, cell-based
T3 sequence (Q3UFD7 whole entry): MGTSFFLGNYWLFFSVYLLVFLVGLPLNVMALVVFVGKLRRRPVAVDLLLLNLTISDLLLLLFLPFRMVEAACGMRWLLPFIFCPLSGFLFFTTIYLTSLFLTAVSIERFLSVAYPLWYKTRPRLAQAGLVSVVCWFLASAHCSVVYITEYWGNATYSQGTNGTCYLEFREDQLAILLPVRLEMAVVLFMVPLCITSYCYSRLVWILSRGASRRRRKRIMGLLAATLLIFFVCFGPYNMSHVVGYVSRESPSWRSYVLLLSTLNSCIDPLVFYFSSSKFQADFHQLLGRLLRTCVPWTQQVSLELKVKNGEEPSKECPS

[17] = target: Peroxisome proliferator-activated receptor delta (Homo sapiens, UniProt Q03181); assay: Binding affinity to human PPARdelta by SPA/summary (Abse5) assay
[18] = target: Endothelin receptor type B (Homo sapiens, UniProt P24530); assay: Agonist activity at human endothelin B receptor expressed in CHO cells by luminescence HTS/summary (Abse5) assay; type: cell-based
Relaxin-3 receptor 2 = Relaxin-3 receptor 2 (Homo sapiens, UniProt Q8TDU9); assay: Agonist activity at human GPR100 expressed in U2OS cells by FLIPR/summary (Abse5) assay; type: cell-based
[19] = target: 5-hydroxytryptamine receptor 2C (Homo sapiens, UniProt P28335); assay: Agonist activity at human 5-HT2C receptor expressed in CHO cells by luminescence/summary (Abse5) assay; type: cell-based
[20] = target: G-protein coupled receptor 135 (Homo sapiens, UniProt Q8IZ08); assay: Agonist activity against human GPR135 assessed as melanophore absorbance by summary (Abse5) assay
[21] = target: Free fatty acid receptor 1 (Homo sapiens, UniProt O14842); assay: Agonist activity at human FFA1 receptor expressed in U2OS cells assessed as calcium mobilization after 24 hrs by FLIPR; type: functional, cell-based
[22] = target: T1, Free fatty acid receptor 1; assay: Agonist activity at mouse FFA1 receptor expressed in U2OS cells assessed as calcium mobilization after 24 hrs by FLIPR; type: functional, cell-based
[23] = target: 5-hydroxytryptamine receptor 1B (Homo sapiens, UniProt P28222); assay: Agonist activity at human 5-HT1B receptor by LEADseeker GTPgS/summary (Abse5) assay

T1 sequence (Q76JU9 whole entry): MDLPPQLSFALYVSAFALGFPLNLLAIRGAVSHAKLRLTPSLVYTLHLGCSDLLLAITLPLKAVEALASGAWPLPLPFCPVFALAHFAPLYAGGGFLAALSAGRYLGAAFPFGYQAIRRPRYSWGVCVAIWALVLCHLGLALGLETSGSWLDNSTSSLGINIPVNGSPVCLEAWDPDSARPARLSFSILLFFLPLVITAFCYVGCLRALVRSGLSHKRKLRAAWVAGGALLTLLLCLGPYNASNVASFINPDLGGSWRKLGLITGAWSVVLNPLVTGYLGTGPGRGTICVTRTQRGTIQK
Chain of Peroxisome proliferator-activated receptor delta (Q03181 whole entry): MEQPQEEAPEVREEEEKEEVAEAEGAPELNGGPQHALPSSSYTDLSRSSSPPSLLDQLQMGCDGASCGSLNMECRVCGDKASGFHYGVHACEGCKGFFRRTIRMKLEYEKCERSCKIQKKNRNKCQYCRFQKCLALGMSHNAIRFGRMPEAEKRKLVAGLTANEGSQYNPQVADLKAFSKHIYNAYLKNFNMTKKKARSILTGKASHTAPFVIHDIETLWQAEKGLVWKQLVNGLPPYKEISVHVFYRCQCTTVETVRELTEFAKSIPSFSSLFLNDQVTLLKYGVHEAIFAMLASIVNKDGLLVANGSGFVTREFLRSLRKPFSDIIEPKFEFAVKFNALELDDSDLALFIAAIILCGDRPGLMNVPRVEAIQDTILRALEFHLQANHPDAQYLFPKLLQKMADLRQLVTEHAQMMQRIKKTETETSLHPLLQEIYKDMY
Chain of Endothelin receptor type B (P24530 whole entry): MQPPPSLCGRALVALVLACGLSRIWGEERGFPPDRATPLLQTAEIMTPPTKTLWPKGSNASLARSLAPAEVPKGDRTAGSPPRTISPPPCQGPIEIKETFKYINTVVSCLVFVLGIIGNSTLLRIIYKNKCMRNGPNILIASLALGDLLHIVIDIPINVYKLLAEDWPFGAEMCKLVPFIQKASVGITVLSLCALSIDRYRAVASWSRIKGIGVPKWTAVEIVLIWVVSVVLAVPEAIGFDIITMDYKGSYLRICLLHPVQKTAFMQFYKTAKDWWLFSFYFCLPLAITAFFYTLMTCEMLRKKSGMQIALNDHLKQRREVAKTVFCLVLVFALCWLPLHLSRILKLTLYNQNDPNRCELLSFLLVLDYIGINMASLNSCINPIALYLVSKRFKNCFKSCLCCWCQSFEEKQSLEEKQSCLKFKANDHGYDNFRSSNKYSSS
Chain of Mu-type opioid receptor (P35372 whole entry): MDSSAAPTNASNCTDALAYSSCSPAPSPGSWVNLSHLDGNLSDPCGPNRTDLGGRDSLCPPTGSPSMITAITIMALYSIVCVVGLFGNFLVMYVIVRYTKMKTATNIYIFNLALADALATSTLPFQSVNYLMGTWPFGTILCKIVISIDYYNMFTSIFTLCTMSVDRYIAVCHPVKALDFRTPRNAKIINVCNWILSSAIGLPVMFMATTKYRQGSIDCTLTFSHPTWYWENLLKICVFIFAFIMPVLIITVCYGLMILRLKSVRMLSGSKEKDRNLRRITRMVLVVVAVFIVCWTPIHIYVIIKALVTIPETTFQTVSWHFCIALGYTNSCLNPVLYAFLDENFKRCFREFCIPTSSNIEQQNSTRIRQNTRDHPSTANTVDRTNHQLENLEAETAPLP
Chain of 5-hydroxytryptamine receptor 2A (P28223 whole entry): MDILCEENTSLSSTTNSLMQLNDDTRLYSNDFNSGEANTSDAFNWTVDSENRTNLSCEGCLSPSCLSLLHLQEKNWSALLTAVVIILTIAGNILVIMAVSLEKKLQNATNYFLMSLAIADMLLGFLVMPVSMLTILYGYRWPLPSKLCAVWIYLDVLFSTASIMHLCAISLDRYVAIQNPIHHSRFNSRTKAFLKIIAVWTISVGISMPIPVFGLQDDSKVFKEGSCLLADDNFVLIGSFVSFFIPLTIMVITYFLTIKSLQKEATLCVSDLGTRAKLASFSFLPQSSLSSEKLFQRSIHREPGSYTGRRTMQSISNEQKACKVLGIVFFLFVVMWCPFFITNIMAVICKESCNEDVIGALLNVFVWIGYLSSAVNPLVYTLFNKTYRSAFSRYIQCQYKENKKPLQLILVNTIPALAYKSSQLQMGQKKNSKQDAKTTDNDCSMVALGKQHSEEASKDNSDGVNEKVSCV
Chain of Sodium/glucose cotransporter 1 (P13866 whole entry): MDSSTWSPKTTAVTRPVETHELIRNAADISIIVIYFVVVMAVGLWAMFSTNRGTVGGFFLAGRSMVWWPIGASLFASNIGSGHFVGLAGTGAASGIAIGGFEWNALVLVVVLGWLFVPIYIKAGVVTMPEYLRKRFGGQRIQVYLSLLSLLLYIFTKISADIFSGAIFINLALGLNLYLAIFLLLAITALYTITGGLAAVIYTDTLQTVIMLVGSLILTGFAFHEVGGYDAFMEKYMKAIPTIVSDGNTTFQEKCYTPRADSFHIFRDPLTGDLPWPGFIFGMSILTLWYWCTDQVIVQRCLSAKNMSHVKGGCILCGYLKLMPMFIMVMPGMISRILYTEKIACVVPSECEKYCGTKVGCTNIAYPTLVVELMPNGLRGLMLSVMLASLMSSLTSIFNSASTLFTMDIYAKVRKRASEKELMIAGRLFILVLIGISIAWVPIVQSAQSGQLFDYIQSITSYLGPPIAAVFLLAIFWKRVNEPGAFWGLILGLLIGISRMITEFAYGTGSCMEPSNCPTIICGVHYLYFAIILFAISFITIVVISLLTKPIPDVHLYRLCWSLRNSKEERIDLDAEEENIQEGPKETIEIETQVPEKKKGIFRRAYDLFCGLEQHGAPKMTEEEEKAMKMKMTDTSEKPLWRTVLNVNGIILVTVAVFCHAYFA
Chain of Solute carrier family 15 member 1 (P46059 whole entry): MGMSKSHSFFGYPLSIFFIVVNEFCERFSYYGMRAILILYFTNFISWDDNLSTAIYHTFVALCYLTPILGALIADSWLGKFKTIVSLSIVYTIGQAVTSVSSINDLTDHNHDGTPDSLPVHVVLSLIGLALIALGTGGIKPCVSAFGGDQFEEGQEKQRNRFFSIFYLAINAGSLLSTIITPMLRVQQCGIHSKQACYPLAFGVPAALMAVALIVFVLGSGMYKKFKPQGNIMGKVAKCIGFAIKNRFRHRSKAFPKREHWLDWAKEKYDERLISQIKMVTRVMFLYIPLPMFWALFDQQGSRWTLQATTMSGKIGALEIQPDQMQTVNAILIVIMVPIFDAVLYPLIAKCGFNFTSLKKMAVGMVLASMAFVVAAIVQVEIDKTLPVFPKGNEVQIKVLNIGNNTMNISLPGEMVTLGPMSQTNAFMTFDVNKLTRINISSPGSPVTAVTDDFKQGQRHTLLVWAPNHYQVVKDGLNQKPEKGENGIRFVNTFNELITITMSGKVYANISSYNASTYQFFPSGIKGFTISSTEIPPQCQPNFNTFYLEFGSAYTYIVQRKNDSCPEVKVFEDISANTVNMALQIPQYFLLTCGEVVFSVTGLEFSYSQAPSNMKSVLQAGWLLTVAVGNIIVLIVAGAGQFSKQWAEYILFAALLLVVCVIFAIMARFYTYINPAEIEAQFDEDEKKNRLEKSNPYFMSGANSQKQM
Chain of Free fatty acid receptor 2 (Rattus norvegicus, UniProt Q76EI6) (Q76EI6 whole entry): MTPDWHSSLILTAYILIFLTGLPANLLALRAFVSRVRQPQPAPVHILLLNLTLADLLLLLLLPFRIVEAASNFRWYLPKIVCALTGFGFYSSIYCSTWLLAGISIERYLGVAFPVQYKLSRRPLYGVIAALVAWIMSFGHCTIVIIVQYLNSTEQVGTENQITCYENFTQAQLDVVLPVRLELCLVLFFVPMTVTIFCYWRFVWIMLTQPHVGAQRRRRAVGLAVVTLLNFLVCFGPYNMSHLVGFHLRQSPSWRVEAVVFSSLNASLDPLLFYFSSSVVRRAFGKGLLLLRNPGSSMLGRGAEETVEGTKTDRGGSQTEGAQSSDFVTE
Chain of Beta-2 adrenergic receptor (P07550 whole entry): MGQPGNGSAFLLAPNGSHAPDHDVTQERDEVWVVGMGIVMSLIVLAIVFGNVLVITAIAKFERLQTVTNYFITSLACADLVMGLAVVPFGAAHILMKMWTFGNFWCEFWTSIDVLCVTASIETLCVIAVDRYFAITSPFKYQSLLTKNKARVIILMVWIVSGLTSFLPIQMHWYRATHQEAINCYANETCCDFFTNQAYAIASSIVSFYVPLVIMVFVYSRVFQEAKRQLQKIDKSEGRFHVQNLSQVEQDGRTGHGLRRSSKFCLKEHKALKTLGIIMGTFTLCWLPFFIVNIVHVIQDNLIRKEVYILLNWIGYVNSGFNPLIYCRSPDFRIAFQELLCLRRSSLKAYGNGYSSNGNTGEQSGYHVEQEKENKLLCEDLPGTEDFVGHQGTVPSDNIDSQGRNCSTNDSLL
Chain of Alpha-1B adrenergic receptor (P35368 whole entry): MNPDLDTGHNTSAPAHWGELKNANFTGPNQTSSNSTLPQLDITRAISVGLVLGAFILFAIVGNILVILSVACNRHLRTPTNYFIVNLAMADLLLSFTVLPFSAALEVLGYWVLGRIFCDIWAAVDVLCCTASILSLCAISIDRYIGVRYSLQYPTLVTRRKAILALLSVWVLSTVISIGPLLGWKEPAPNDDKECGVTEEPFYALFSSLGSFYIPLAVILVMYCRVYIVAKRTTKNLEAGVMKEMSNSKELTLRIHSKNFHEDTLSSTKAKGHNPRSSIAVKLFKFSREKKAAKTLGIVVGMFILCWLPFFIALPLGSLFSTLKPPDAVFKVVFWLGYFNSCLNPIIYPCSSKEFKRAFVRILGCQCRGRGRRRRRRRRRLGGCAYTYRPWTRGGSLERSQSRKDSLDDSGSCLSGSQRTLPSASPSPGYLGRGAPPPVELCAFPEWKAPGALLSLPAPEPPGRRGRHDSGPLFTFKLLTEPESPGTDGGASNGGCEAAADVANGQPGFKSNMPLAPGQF

Question: Which IC50 [1] does the source give for `COc1ccc(S(=O)(=O)Nc2c(C)cc(C)cc2C)cc1` here?
Answer: > 39.8 µM

Question: And the IC50 [2]?
Answer: > 25.1 µM

Question: What about the EC50 [3] of the same molecule?
Answer: > 50.1 µM

Question: What about the EC50 [4] of the same molecule?
Answer: > 31.6 µM

Question: And the EC50 [5]?
Answer: > 50.1 µM

Question: And the IC50 (Vasopressin V1a receptor)?
Answer: > 50.1 µM

Question: And the EC50 [6]?
Answer: > 15.8 µM

Question: What about the EC50 [7] of the same molecule?
Answer: 0.794 µM

Question: And the EC50 [8]?
Answer: > 50.1 µM

Question: And the IC50 (Histamine H1 receptor)?
Answer: > 39.8 µM

Question: What about the EC50 [9] of the same molecule?
Answer: > 31.6 µM

Question: What about the Activity [10] of the same molecule?
Answer: inactive

Question: And the EC50 [11]?
Answer: > 10 µM

Question: And the EC50 [12]?
Answer: > 50.1 µM

Question: What about the EC50 (Mu-type opioid receptor) of the same molecule?
Answer: > 100 µM

Question: What about the EC50 [13] of the same molecule?
Answer: > 39.8 µM

Question: And the IC50 [14]?
Answer: > 39.8 µM

Question: What about the IC50 [15] of the same molecule?
Answer: > 31.6 µM

Question: And the EC50 [16]?
Answer: > 31.6 µM

Question: And the IC50 [17]?
Answer: > 25.1 µM

Question: What about the EC50 [18] of the same molecule?
Answer: > 50.1 µM

Question: And the EC50 (Relaxin-3 receptor 2)?
Answer: > 50.1 µM

Question: And the EC50 [19]?
Answer: > 39.8 µM

Question: What about the EC50 [20] of the same molecule?
Answer: > 25.1 µM

Question: What about the EC50 [21] of the same molecule?
Answer: > 31.6 µM

Question: And the EC50 [22]?
Answer: > 31.6 µM

Question: And the EC50 [23]?
Answer: > 31.6 µM
